≈ marks a conversion by molar mass, not a printed value.
Key:
[1] = cited from earlier work
[2] = Pharmacokinetics of oral topotecan with or without chrysin formulations in rats; assay type: in vivo
Summary of the method: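 Male Sprague-Dawley rats (250-290 g), fasted 12 h, n=3 per group. Oral BCRP substrate (10 mg/kg in saline) given alone or with test compound, free or as solid dispersion (100 mg/kg equivalent in 0.5% methylcellulose/5% PEG). Femoral arterial plasma analysed by HPLC-fluorescence (ex 350/em 527 nm), 10-1000 ng/mL. Noncompartmental: trapezoidal AUC, observed Cmax/Tmax. ANOVA with Dunnett's test.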

[3] = Solubility study in distilled water; assay type: physicochemical
Summary of the method: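 Each formulation, equivalent to 1 mg test compound, stirred in 1 mL distilled water at 600 rpm for 24 h at room temperature. Centrifuged at 13,000 rpm for 10 min and filtered through 0.45 µm. Filtrate diluted in ethanol and quantified by C18 HPLC-UV at 267 nm against a 0.5-20 µg/mL calibration. n=3, mean±SD.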

[4] = tested on: breast cancer resistance protein (BCRP); settings: read-out: IC50 against mitoxantrone efflux; BCRP inhibition; cited from earlier work
[5] = male, Sprague-Dawley, rat, plasma, po, 10 mg/kg

For CCCCCCCCCCCCOCCOCCOCCOCCO [Brij®L4, polyoxyethylene (4) lauryl ether], the “critical micelle concentration (CMC)” value [1] is given as 0.00097 %, w/v.
CC[C@@]1(O)C(=O)OCc2c1cc1n(c2=O)Cc2cc3c(CN(C)C)c(O)ccc3nc2-1 [Control (Topotecan Only), topotecan] showed an AUC [2, 5] of 578 ± 37.2 ng·h/mL, a Cmax [2, 5] of 109 ± 44.5 ng/mL and a Tmax [2, 5] of 1.3 ± 0.66 h.
In the case of O=c1cc(-c2ccccc2)oc2cc(O)cc(O)c12 [chrysin (untreated drug), 5,7-dihydroxyflavone], the solubility at 24 h [3] is given as 3.04 ± 0.19 µg/mL (≈ 11.9 µM), the “effect on oral exposure of topotecan” value ([2]; rats, oral, versus topotecan only) is given as “no effect” and the IC50 [4] is given as 390 ± 130 nM.

— article PMC6635418 (Current Drug Delivery, 2019)
